Source: ChEMBL document CHEMBL4616673 (J Med Chem, 2020)
Converted amounts (≈) assume the structure as drawn. “And” between values parts separate entries of the source, which are not always exact repeats. Equal values may be shown once. The source made the active and inactive calls. The calls are words filed in the database; no cut-off is given here.

Columns and labels:
[1] = Toxicity in NOD-SCID nude mouse xenografted with human Raji cells assessed as death at 40 to 80 mg/kg/day, po administered 6 days a week for 3 weeks; format: organism-based; settings: in vivo
Method in brief: (§1)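 Mice, 6-7 weeks old, injected s.c. with 1×10^7 Raji cells in serum-free medium plus basement membrane matrix. At 100–200 mm3 tumours, randomised (n=6). Oral dosing 6 days/week for 3 weeks: 30 mg/kg/d free compound suspended in 5% NMP/95% PEG400, or 40 or 80 mg/kg/d nanocrystal. Body weight and tumour volume measured every 3 days.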

[2] = Acute toxicity in BALB/c mouse assessed as effect on blood LDLC level at 800 mg/kg, po measured on day 14; format: organism-based; settings: in vivo
Method in brief: (§2)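 BALB/c mice, female and male, 6-8 weeks old, given oral doses within 24 h, up to 400 mg/kg (free compound) or 800 mg/kg (nanocrystal formulation). Watched for body weight loss, diarrhea, anorexia, skin ulcer and toxic death. Serum biochemistry panel was run at the end of treatment.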

[3] = Acute toxicity in BALB/c mouse assessed as effect on blood ALB level at 800 mg/kg, po measured on day 14; format: organism-based; settings: in vivo; method in brief: as §2
[4] = Solubility of the compound in PBS; format: physicochemical
[5] = Acute toxicity in BALB/c mouse assessed as effect on blood CREA level at 400 mg/kg, po measured on day 14; format: organism-based; settings: in vivo; method in brief: as §2
Raji [6] = assay: Cell cycle arrest in human Raji cells assessed as accumulation at S phase at 0.125 uM measured after 24 hrs by propidium iodide/RNase staining based flow cytometry (reference value: 52%); format: functional
[7] = Acute toxicity in BALB/c mouse assessed as effect on blood BILT level at 800 mg/kg, po measured on day 14; format: organism-based; settings: in vivo; method in brief: as §2
[8] = Acute toxicity in BALB/c mouse assessed as effect on blood ALB level at 400 mg/kg, po measured on day 14; format: organism-based; settings: in vivo; method in brief: as §2
Raji [9] = assay: Antiproliferative activity against human Raji cells assessed as reduction in cell viability measured after 48 hrs by MTT assay; format: functional, cell-based; settings: Homo sapiens, Raji, 48 h
[10] = Acute toxicity in BALB/c mouse assessed as effect on blood GLU level at 800 mg/kg, po measured on day 14; format: organism-based; settings: in vivo; method in brief: as §2
[11] = Toxicity in NOD-SCID nude mouse xenografted with human Raji cells assessed as dermatitis at 40 to 80 mg/kg/day, po administered 6 days a week for 3 weeks; format: organism-based; settings: in vivo; method in brief: as §1
[12] = Acute toxicity in BALB/c mouse assessed as effect on blood BILT level at 400 mg/kg, po measured on day 14; format: organism-based; settings: in vivo; method in brief: as §2
Raji [13] = assay: Antiproliferative activity against human Raji cells assessed as inhibition of cell proliferation at 0.02 to 0.156 uM measured after 48 hrs in presence of uridine by MTT assay; format: functional, cell-based
Method in brief: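 Raji cells treated with or without 500 μM uridine, viability by MTT. Cells seeded at 2-10 × 10^3 per well, treated 24 h later for 48 h. MTT (5 mg/mL) for 2-4 h, product dissolved overnight in 20% acidified SDS, absorbance at 570 nm. Mean ± SD.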

[14] = Half life in rat liver microsomes at 1 uM in presence of NADPH by LC-MS analysis; format: ADME, Microsome
Method in brief: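 Compound at 1 μM with 0.5 mg/mL human, rat or mouse liver microsomes and 1 mM NADPH. Stopped with acetonitrile at 0, 5, 15, 30, 45, 60 and 90 min, centrifuged. Supernatant analysed by LC-MS/MS.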

Raji [15] = assay: Induction of apoptosis in human Raji cells assessed as early apoptotic cells at 0.031 uM measured after 48 hrs by Annexin V-FITC staining based flow cytometry (reference value: 1 %); format: functional
MCF7 = assay: Antiproliferative activity against human MCF7 cells assessed as reduction in cell viability measured after 48 hrs by MTT assay; format: functional, cell-based; settings: Homo sapiens, MCF7, 48 h
Raji [16] = assay: Induction of apoptosis in human Raji cells assessed as live cells at 0.031 uM measured after 48 hrs by Annexin V-FITC staining based flow cytometry (reference value: 98.09 %); format: functional
[17] = Acute toxicity in BALB/c mouse assessed as effect on blood AST level at 800 mg/kg, po measured on day 14; format: organism-based; settings: in vivo; method in brief: as §2
[18] = Acute toxicity in BALB/c mouse assessed as effect on blood LDH level at 400 mg/kg, po measured on day 14; format: organism-based; settings: in vivo; method in brief: as §2
NAMALVA = assay: Antiproliferative activity against human NAMALWA cells assessed as reduction in cell viability measured after 48 hrs by MTT assay; format: functional, cell-based; settings: Homo sapiens, NAMALVA, 48 h
Raji [19] = assay: Induction of apoptosis in human Raji cells assessed as late apoptotic cells at 0.125 uM measured after 48 hrs by Annexin V-FITC staining based flow cytometry (reference value: 0.7 %); format: functional
[20] = Acute toxicity in BALB/c mouse assessed as effect on blood TG level at 400 mg/kg, po measured on day 14; format: organism-based; settings: in vivo; method in brief: as §2
[21] = Acute toxicity in BALB/c mouse assessed as effect on blood ALP level at 400 mg/kg, po measured on day 14; format: organism-based; settings: in vivo; method in brief: as §2
Raji [22] = assay: Induction of apoptosis in human Raji cells assessed as live cells at 0.125 uM measured after 48 hrs by Annexin V-FITC staining based flow cytometry (reference value: 98.09 %); format: functional
[23] = Stability of the compound in pH 9 buffer assessed as decrease in compound concentration at 0.01 mg/ml measured up to 24 hrs by LC-MS analysis; format: physicochemical; settings: read-out: Drug degradation
Method in brief: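 Compound at 0.01 mg/mL final in buffer containing 10% acetonitrile at pH 1.0, 4.5, 6.6, 7.4 or 9.0. Held at 37 °C, sampled at 0, 2, 4, 6, 8, 10, 12 and 24 h. Remaining compound by LC-MS.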

Raji [24] = assay: Induction of apoptosis in human Raji cells assessed as necrotic cells at 0.125 uM measured after 48 hrs by Annexin V-FITC staining based flow cytometry (reference value: 0.21 %); format: functional
[25] = Toxicity in NOD-SCID nude mouse xenografted with human Raji cells assessed as death at 30 mg/kg/day, po administered 6 days a week for 3 weeks; format: organism-based; settings: in vivo; method in brief: as §1
Raji [26] = assay: Antitumor activity against human Raji cells xenografted in NOD-SCID nude mouse assessed as tumor growth inhibition at 40 mg/kg/day, po administered 6 days a week for 3 weeks relative to control; format: functional; settings: read-out: TGI
[27] = Toxicity in NOD-SCID nude mouse xenografted with human Raji cells assessed as dermatitis at 30 mg/kg/day, po administered 6 days a week for 3 weeks; format: organism-based; settings: in vivo; method in brief: as §1

O=C1c2ccccc2C(=O)c2c1nnn2-c1cc(F)c(-c2ccccc2F)c(F)c1
Activity [1]: Non-Toxic
Activity [2]: Non-Toxic
Activity [3]: Non-Toxic
solubility [4]: 33.8 µg/mL (≈ 83.4 µM)
Activity [5]: Non-Toxic
Activity (Raji [6]): 86.31%
Activity [7]: Non-Toxic
Activity [8]: Non-Toxic
IC50 (Raji [9]): 160 nM
Activity [10]: Non-Toxic
Activity [11]: Non-Toxic
Activity [12]: Non-Toxic
inhibition (Raji [13]): inactive
t1/2 [14]: 19.8 min and 54 min
Activity (Raji [15]): 3.09%
IC50 (MCF7): 9610 nM
Activity (Raji [16]): 93.14%
Activity [17]: Non-Toxic
Activity [18]: Non-Toxic
IC50 (NAMALVA): 990 nM
Activity (Raji [19]): 6.04%
Activity [20]: Non-Toxic
Activity [21]: Non-Toxic
Activity (Raji [22]): 89.46%
degraded at 24 h, 0.01 mg/ml [23]: 15%
Activity (Raji [24]): 0.39%
Activity [25]: Non-Toxic
inhibition in vivo at 40 mg/kg/day (Raji [26]): 52%
Activity [27]: Non-Toxic
